Values after ≈ are worked out from the molar mass of the structure shown.
What was measured:
Candida albicans = experiment: Antifungal activity against Candida albicans by two fold serial dilution method; assay type: functional
Outline: (§1)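 Broth microdilution MIC following CLSI M27-A2 with twofold serial dilutions; strains ATCC 18804 (C. albicans), ATCC 22019 (C. parapsilosis), ATCC 750 (C. tropicalis), ATCC 32608 (C. gattii), kept on Sabouraud dextrose agar at 4 °C. Amphotericin B and trimethoprim/sulfamethoxazole served as positive controls.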

Candida tropicalis [1] = experiment: Antifungal activity against Candida tropicalis by two fold serial dilution method; assay type: functional; outline: as §1
Candida parapsilosis = experiment: Antifungal activity against Candida parapsilosis by two fold serial dilution method; assay type: functional; settings: Lodderomyces parapsilosis; outline: as §1
Candida tropicalis [2] = experiment: Antifungal activity against Candida tropicalis after 2 days by broth microdilution method in presence of 1 M osmotic stabilizer sorbitol; assay type: functional; settings: 48 h
[3] = tested on: Paracoccidioides brasiliensis; experiment: Antifungal activity against Paracoccidioides brasiliensis Pb18 by serial dilution method; assay type: functional
[4] = tested on: Paracoccidioides brasiliensis; experiment: Antifungal activity against Paracoccidioides brasiliensis Pb18 after 10 days by broth microdilution method in presence of 1 M osmotic stabilizer sorbitol; assay type: functional; settings: 240 h
[5] = tested on: Cryptococcus gattii species complex; experiment: Antifungal activity against Cryptococcus gattii by two fold serial dilution method; assay type: functional, Cryptococcus bacillisporus; outline: as §1
[6] = tested on: Cryptococcus gattii species complex; experiment: Antifungal activity against Cryptococcus gattii by two fold serial dilution method after 3 days by broth microdilution method in presence of 1 M osmotic stabilizer sorbitol; assay type: functional, Cryptococcus bacillisporus; settings: 72 h
MCF7 = experiment: Anticancer activity against human MCF7 cells after 48 hrs by sulforhodamine B assay; assay type: functional, cell-based
Outline: (§2)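 Solid tumour lines from NCI (NCI colorimetric protocol), seeded and pre-incubated 24 h at 37 °C, 5% CO2, then exposed to compounds for 48 h. Proteins fixed with trichloroacetic acid, stained with sulforhodamine B, dye dissolved in 10 mM Tris, absorbance at 515 nm compared against initial-density control wells. IC50 from dose-response curves built with 1:2 serial dilutions; duplicate, repeated at least three times.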

TK-10 = experiment: Anticancer activity against human TK10 cells after 48 hrs by sulforhodamine B assay; assay type: functional, cell-based; outline: as §2
UACC-62 = experiment: Anticancer activity against human UACC62 cells after 48 hrs by sulforhodamine B assay; assay type: functional, cell-based; outline: as §2
HL-60 = experiment: Anticancer activity against human HL60 cells after 48 hrs by MTT assay; assay type: functional, cell-based
Outline: (§3)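 HL60 and Jurkat leukemia lines plated at 50,000 and 100,000 cells/well respectively and pre-incubated 24 h at 37 °C, 5% CO2. Compounds dissolved in DMSO and tested over a concentration range of […] for 48 h. Viability read by MTT reduction (4 h), formazan dissolved in acidic isopropanol, OD 590 nm. Values normalized to 0.05% DMSO control; IC50 taken graphically from dose-effect curves. Triplicate, three separate days.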

Jurkat = experiment: Anticancer activity against human Jurkat cells after 48 hrs by MTT assay; assay type: functional, cell-based; outline: as §3
[7] = Homo sapiens, HL-60, 48 h, read-out: IC50
[8] = Homo sapiens, Jurkat, 48 h, read-out: IC50
[9] = Homo sapiens, MCF7, 48 h, read-out: IC50
[10] = Homo sapiens, TK-10, 48 h, read-out: IC50
[11] = Homo sapiens, UACC-62, 48 h, read-out: IC50

Compound | MIC (Candida albicans) [µg/mL] | MIC (Candida tropicalis [1]) [µg/mL] | MIC (Candida parapsilosis) [µg/mL] | MIC (Candida tropicalis [2]) [µg/mL] | MIC [3] [µg/mL] | MIC [4] [µg/mL] | MIC [5] [µg/mL] | MIC [6] [µg/mL] | IC50 (MCF7; mcf7) | IC50 (TK-10; tk-10) | IC50 (UACC-62; uacc-62) | IC50 (HL-60; [7]) [µg/mL] | IC50 (Jurkat; jurkat) | IC50 (Jurkat; [8]) [µg/mL] | IC50 (MCF7; [9]) [µg/mL] | IC50 (TK-10; [10]) [µg/mL] | IC50 (UACC-62; [11]) [µg/mL] | IC50 (HL-60; hl-60)
Cc1ccc(C(=O)/C=C/c2ccc3ncccc3c2)cc1 | > 500 | > 500 | > 500 | > 31.2 | 7.8 (≈ 28.5 µM) | 7.8 | > 500 | > 31.2 | Not Active | Not Active | Not Active | 8.28 (≈ 30.3 µM) | Not Active | – | – | – | – | –
COc1ccc(C(=O)/C=C/c2ccc3c(ccc[n+]3C)c2)cc1.[I-] | 62.5 | 62.5 | 125 | > 31.2 | 125 | > 31.2 | 31.2 | 62.5 | Not Active | Not Active | Not Active | 25.2 | – | 11.9 | – | – | – | –
O=C(/C=C/c1ccc2ncccc2c1)c1ccccc1 | > 500 | > 500 | > 500 | – | – | – | 125 (≈ 482 µM) | – | – | – | – | – | Not Active | – | 1.1 (≈ 4.24 µM) | 7 (≈ 27 µM) | 3.83 (≈ 14.8 µM) | Not Active
COc1ccc(C(=O)/C=C/c2ccc3ncccc3c2)cc1 | > 500 | > 500 | > 500 | – | 62.5 (≈ 216 µM) | – | > 500 | – | – | Not Active | – | 12.6 (≈ 43.5 µM) | – | 19.6 (≈ 67.7 µM) | 0.19 (≈ 0.657 µM) | – | 22.5 (≈ 77.8 µM) | –
O=C(/C=C/c1ccc2ncccc2c1)c1ccc([N+](=O)[O-])cc1 | > 500 | > 500 | > 500 | – | 500 (≈ 1640 µM) | – | > 500 | – | – | – | – | – | – | – | – | – | – | –
O=C(/C=C/c1ccc2ncccc2c1)c1ccc(F)cc1 | > 500 | > 500 | > 500 | > 31.2 | 7.8 (≈ 28.1 µM) | 7.8 | 500 (≈ 1800 µM) | > 31.2 | – | – | – | 20.8 (≈ 75 µM) | – | 26.5 (≈ 95.6 µM) | 6.3 (≈ 22.7 µM) | 1 (≈ 3.61 µM) | 5.6 (≈ 20.2 µM) | –
O=C(/C=C/c1ccc2ncccc2c1)c1ccc(Br)cc1 | > 500 | > 500 | > 500 | – | > 500 | – | > 500 | – | – | – | – | – | – | – | – | – | – | –
O=C(/C=C/c1ccc2ncccc2c1)c1ccc(Cl)cc1 | > 500 | > 500 | > 500 | – | 62.5 (≈ 213 µM) | – | > 500 | – | – | Not Active | Not Active | 8.8 (≈ 30 µM) | – | 15 (≈ 51.1 µM) | 0.96 (≈ 3.27 µM) | – | – | –
O=C(/C=C/c1ccc2c(ccc[n+]2[O-])c1)c1ccccc1 | > 500 | > 500 | > 500 | – | 62.5 (≈ 227 µM) | – | 250 (≈ 908 µM) | – | Not Active | Not Active | Not Active | 4.9 (≈ 17.8 µM) | Not Active | – | – | – | – | –
Cc1ccc(C(=O)/C=C/c2ccc3c(ccc[n+]3[O-])c2)cc1 | > 500 | > 500 | > 500 | – | 125 (≈ 432 µM) | – | 500 (≈ 1730 µM) | – | – | – | – | 20.3 (≈ 70.2 µM) | – | 32.5 (≈ 112 µM) | 8.3 (≈ 28.7 µM) | 1 (≈ 3.46 µM) | 5.3 (≈ 18.3 µM) | –
COc1ccc(C(=O)/C=C/c2ccc3c(ccc[n+]3[O-])c2)cc1 | > 500 | > 500 | > 500 | > 31.2 | 15.6 (≈ 51.1 µM) | 15.6 | > 500 | > 31.2 | – | – | – | 14.8 (≈ 48.5 µM) | – | 36.3 (≈ 119 µM) | 1.15 (≈ 3.77 µM) | 5.25 (≈ 17.2 µM) | 4.3 (≈ 14.1 µM) | –
O=C(/C=C/c1ccc2c(ccc[n+]2[O-])c1)c1ccc([N+](=O)[O-])cc1 | > 500 | > 500 | > 500 | – | 500 (≈ 1560 µM) | – | > 500 | – | – | – | – | – | – | – | – | – | – | –
O=C(/C=C/c1ccc2c(ccc[n+]2[O-])c1)c1ccc(F)cc1 | > 500 | > 500 | > 500 | > 31.2 | 1.9 (≈ 6.48 µM) | 1.9 | 62.5 (≈ 213 µM) | > 31.2 | – | – | – | – | – | 71.9 (≈ 245 µM) | 4.3 (≈ 14.7 µM) | 0.19 (≈ 0.648 µM) | 2.75 (≈ 9.38 µM) | Not Active
O=C(/C=C/c1ccc2c(ccc[n+]2[O-])c1)c1ccc(Br)cc1 | > 500 | > 500 | > 500 | – | 62.5 (≈ 176 µM) | – | 62.5 (≈ 176 µM) | – | – | – | – | 2.6 (≈ 7.34 µM) | – | 65.5 (≈ 185 µM) | 6.6 (≈ 18.6 µM) | 1.1 (≈ 3.11 µM) | 4.7 (≈ 13.3 µM) | –
O=C(/C=C/c1ccc2c(ccc[n+]2[O-])c1)c1ccc(Cl)cc1 | > 500 | > 500 | > 500 | > 31.2 | 15.5 (≈ 50 µM) | 15.6 | 250 (≈ 807 µM) | > 31.2 | – | – | – | 33.8 (≈ 109 µM) | – | 4.9 (≈ 15.8 µM) | 6.6 (≈ 21.3 µM) | 1.7 (≈ 5.49 µM) | 4.9 (≈ 15.8 µM) | –
C[n+]1cccc2cc(/C=C/C(=O)c3ccccc3)ccc21.[I-] | > 500 | 125 | > 500 | – | 500 | – | 31.2 | – | Not Active | Not Active | Not Active | – | Not Active | – | – | – | – | Not Active
Cc1ccc(C(=O)/C=C/c2ccc3c(ccc[n+]3C)c2)cc1.[I-] | 125 | 15.6 | > 500 | 62.5 | 62.5 | > 31.2 | 7.8 | 15.5 | Not Active | Not Active | Not Active | – | Not Active | – | – | – | – | Not Active
C[n+]1cccc2cc(/C=C/C(=O)c3ccc([N+](=O)[O-])cc3)ccc21.[I-] | > 500 | 250 | > 500 | > 31.2 | 250 | > 31.2 | 31.2 | 62.5 | Not Active | Not Active | Not Active | – | Not Active | – | – | – | – | Not Active
C[n+]1cccc2cc(/C=C/C(=O)c3ccc(F)cc3)ccc21.[I-] | 500 | 62.5 | > 500 | > 31.2 | – | > 31.2 | 15.6 | 62.5 | Not Active | Not Active | Not Active | – | Not Active | – | – | – | – | Not Active
C[n+]1cccc2cc(/C=C/C(=O)c3ccc(Br)cc3)ccc21.[I-] | 250 | 15.6 | 125 | 15.6 | 31.2 | 31.2 | 7.8 | 7.8 | Not Active | Not Active | Not Active | – | – | 7.3 | – | – | – | Not Active
C[n+]1cccc2cc(/C=C/C(=O)c3ccc(Cl)cc3)ccc21.[I-] | 500 | 31.2 | > 500 | 31.2 | 125 | > 31.2 | 15.6 | 15.6 | Not Active | Not Active | Not Active | 9.9 | – | 4.9 | – | – | – | –
C[C@@H]1[C@H](O)[C@@H](C)/C=C/C=C/C=C/C=C/C=C/C=C/C=C/[C@H](O[C@@H]2O[C@H](C)[C@@H](O)[C@H](N)[C@@H]2O)C[C@@H]2O[C@](O)(C[C@@H](O)C[C@@H](O)[C@H](O)CC[C@@H](O)C[C@@H](O)CC(=O)O[C@H]1C)C[C@H](O)[C@H]2C(=O)O [AMPHOTERICIN B] | 1 (≈ 1.08 µM) | 0.25 (≈ 0.271 µM) | 0.5 (≈ 0.541 µM) | – | 0.006 (≈ 0.00649 µM) | – | 1.2 (≈ 1.3 µM) | – | – | – | – | – | – | – | – | – | – | –
COc1cc([C@@H]2c3cc4c(cc3[C@@H](O[C@@H]3O[C@@H]5CO[C@@H](C)O[C@H]5[C@H](O)[C@H]3O)[C@H]3COC(=O)[C@H]23)OCO4)cc(OC)c1O [ETOPOSIDE] | – | – | – | – | – | – | – | – | – | – | – | 0.47 (≈ 0.799 µM) | – | 2.8 (≈ 4.76 µM) | 0.03 (≈ 0.051 µM) | 20.4 (≈ 34.7 µM) | 1.4 (≈ 2.38 µM) | –

Source: ChEMBL document CHEMBL1828502, “Quinolinyl and quinolinyl N-oxide chalcones: synthesis, antifungal and cytotoxic activities” (Eur J Med Chem, 2011)
